Screening data deposited in PubChem BioAssay by several laboratories.
Hits are enriched below; roughly 1.5% of the tested compounds scored in any of these assays.
Rev-erbA mod: modulates human Rev-erb alpha binding to DNA | Rev-erbα–FITC-DNA binding, fluorescence polarization, 90 min | activity, % at 10 µM | 0.79% of 370,000 active | AID 1259318;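 active means activity above about 14%, limit read from the data; passing the limit was not always enough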;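 further: 0% = DMSO wells with 35 nM protein and 100% = DMSO wells with 750 nM protein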
Target sequence (P20393 whole entry, looked up): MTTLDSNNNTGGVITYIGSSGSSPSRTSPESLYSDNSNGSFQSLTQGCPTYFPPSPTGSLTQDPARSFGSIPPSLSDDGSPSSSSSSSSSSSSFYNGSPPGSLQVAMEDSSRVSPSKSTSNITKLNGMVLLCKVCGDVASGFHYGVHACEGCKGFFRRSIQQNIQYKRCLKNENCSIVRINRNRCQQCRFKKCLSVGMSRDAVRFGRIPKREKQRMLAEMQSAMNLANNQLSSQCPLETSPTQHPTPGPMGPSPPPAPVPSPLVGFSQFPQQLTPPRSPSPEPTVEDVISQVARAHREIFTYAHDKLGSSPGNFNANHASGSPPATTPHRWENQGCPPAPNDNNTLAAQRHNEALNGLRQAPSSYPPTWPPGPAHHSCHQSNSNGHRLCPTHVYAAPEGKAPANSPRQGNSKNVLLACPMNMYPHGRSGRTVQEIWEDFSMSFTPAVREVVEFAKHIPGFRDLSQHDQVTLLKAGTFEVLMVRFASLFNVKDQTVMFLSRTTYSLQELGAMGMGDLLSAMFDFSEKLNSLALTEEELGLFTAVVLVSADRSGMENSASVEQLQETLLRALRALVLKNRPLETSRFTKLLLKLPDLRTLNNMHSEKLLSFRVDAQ
PG9 Ab binder: small molecules binding HIV-1 gp120 antibody PG9. TR-FRET gp120-PG9 antibody binding. inhibition, % at 6.7 µM. 0.43% of 360,000 active. AID 624416; in the data active means inhibition above about 8.5%
NR2E3 ag-1: activates human NR2E3 receptor | Q9Y5X4 | CHO-S Gal4-NCOR/VP16-NR2E3 two-hybrid, luciferase | inhibition of corepressor binding, % at 3.98 µM | 0.35% of 360,000 active | AID 602229;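 active means inhibition above the mean of all tested compounds plus 3 SD, cut at about 70% in these data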;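 further: 0% = DMSO with NR2E3 transfected cells and 100% = cells lacking NR2E3 construct; higher means lower luciferase signal from less NR2E3 corepressor binding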
NR2E3 ag-2: agonists of human nuclear receptor NR2E3; GST-NR2E3/biotin-RetCOR TR-FRET, 1536-well; inhibition of corepressor binding, % at 4.78 µM; 0.12% of 320,000 active; Q9Y5X4;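 active means percent inhibition above the cutoff of mean plus 3 SD of all tested compounds, set per screening campaign, cut at about 20% in these data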;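 further: 0% = DMSO wells and 100% = biotin wells as full block of FRET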
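Material: NR2E3–RetCOR corepressor complex / Amount: 1.35 nM GST-NR2E3 / Medium: Tris pH 7.5 / Compound: single nominal compound dose of 4.8 µM / Incubation: 5 h at 4 °C / Technique: TR-FRET, Eu(K)-anti-GST donor, streptavidin-D2 acceptor, ex 340, em 617/671 nm / Read-out basis: percent loss of FRET ratio relative to control wells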
Rev-erbA confirm: confirmation of modulators of human Rev-erb alpha DNA binding; shares compounds with Rev-erbA mod; Rev-erb alpha FITC-DNA binding, fluorescence polarization, 90 min; activation, % at 25 µM; 61% of 3,000 active; AID 1259319;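 active means activation at or above a set limit, or at least 3 SD above the negative control mean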;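 further: 0% = 35 nM protein with DMSO and 100% = 750 nM protein high control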
RORg counter: RORgamma DNA-binding activity, dose-response counter-screen | purified RORgamma protein-FITC-DNA binding, fluorescence polarization | shares compounds with Rev-erbA mod | 8% of 910 active | IC50, µM | AID 1259320;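 active means Compounds whose fitted half-maximal concentration for disrupting protein-DNA binding is below 10 micromolar; the record names Rev-erb in its text, so the target is in doubt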
* = called active by the depositor; / = no result shown; ! = not confirmed by another sample.

SMILES | Rev-erbA mod | PG9 Ab binder | NR2E3 ag-1 | NR2E3 ag-2 | Rev-erbA confirm | others
CC(C)C(NC(=O)c1ccc(C(C)(C)C)cc1)C(=O)Nc1cccc(S(N)(=O)=O)c1 (stereo not given) | 0 | 0 | 2 | 5 | /
COc1ccccc1C1C(C#N)=C(N)N(c2cccnc2)C2=C1C(=O)CC(C)(C)C2 (stereo not given) | -3 | -2 | 14 | -3 | /
Cc1nc(N2CCN(c3ccccn3)CC2)c2c(C)c(C(=O)Nc3c(F)cc(F)cc3Br)sc2n1 | 46* | 3 | -23 | -2 | -3
O=C1COc2ccc(C(=O)COC(=O)c3c(F)cccc3Cl)cc2N1 | 16* | 2 | -20 | -4 | 8
CCC[C@H]1[C@@H](OC(=O)NCc2ccc(Cl)c(Cl)c2)CC[C@@]23CCCN2C(=O)CCC[C@@H]13 | 3 | / | / | / | /
C[C@]12CCC(=O)C=C1CCC1C2C(=O)C[C@@]2(C)C1CC[C@]2(O)C(=O)CO (stereo not given in full) | -5 | / | / | / | /
O=C1CCCC(O)=C1C=Nc1ccc2c(c1)oc1ccccc12 | 30* | 0 | -24 | 1 | 28*
CCOC(=O)/C(C#N)=C/C=C1\C=Cc2ccccc2N1CC | 74* | -13 | -6 | -1 | 56* | RORg counter=7.4*
COc1cccc2c1C(=O)c1c(O)c3c(c(O)c1C2=O)C[C@@](O)(C(=O)CO)C[C@@H]3OC1CC(N)C(O)C(C)O1 (stereo not given in full) | -13 | -13 | -65 | / | /
CC(C)(C)C(=O)Cn1c(=O)n(CC2CCCO2)c(=O)c2ccccc21 (stereo not given) | 2 | 1 | -8 | 2 | /
COC(=O)[C@]12C[C@H](CC(=O)N3CCOCC3)C(=O)N(Cc3cccc4ccccc34)C1=C[C@H](C(C)C)O[C@@H]2C1CC1 | 4 | / | / | / | /
CCOC(=O)c1c(-c2ccc(C)cc2)csc1NC1=NS(=O)(=O)c2ccccc21 | 37* | -1 | 5 | 7 | 20*
CCN(CC)c1ccc(/C=c2\sc3nnc(-c4ccccc4Cl)n3c2=O)cc1 | 19* | -2 | 0 | 1 | 14
O=C1c2cnc3nc(SCc4cccc(Cl)c4)nn3c2CC2c3ccccc3CCN12 (stereo not given) | 34* | -2 | -18 | -2 | 11
COc1ccc(-c2cc3nc[nH]c(=O)c3s2)cc1 | 42* | 1 | -87 | 1 | 15
Cc1cc(Br)cn2c(Cc3cccc(Cl)c3)c(-c3cccc(Cl)c3)nc12 | 23* | 5 | -18 | / | 13*
O=S(=O)(c1cccc2nsnc12)N1CCOCC1 | 1 | 1 | -13 | -2 | /
Clc1ccc(Nc2nc3ccccc3n3nnnc23)cc1 | 33* | -3 | -27 | -2 | 18*
O=C(CSc1nnc(-c2ccccc2O)o1)Oc1ccc(OCc2ccccc2)cc1 | 36* | 8 | 4 | -1 | 5
COc1ccc(NC2CCCN(C(=O)CCc3cn[nH]c3)C2)cc1 (stereo not given) | 1 | -2 | 1 | 2 | /
CC1(c2nnnn2Cc2ccccc2)CCCCC(=O)N1Cc1cccs1 (stereo not given) | -4 | / | / | / | /
C[C@@H]1/C=C/CC(=O)N[C@H](c2cccc(Br)c2)[C@H](C)/C=C/CC(=O)N[C@@H]1c1cccc(Br)c1 | 5 | / | / | / | /
COc1ccc2c(c1)c(=O)c(C(=O)c1ccc(F)cc1)cn2CC(=O)Nc1ccc(F)cc1 | 33* | 7 | -11 | 8 | 26*
COc1ccc(-c2noc(-c3ccc4c(c3)OCO4)n2)cc1 | 35* | 0 | -64 | 0 | 13
Cc1ccccc1NC(=O)CSc1nc(COc2ccccc2)nc2ccccc12 | -2 | 2 | 12 | 1 | /
SMILES | Rev-erbA mod | PG9 Ab binder | NR2E3 ag-1 | NR2E3 ag-2 | Rev-erbA confirm | others
COCCn1c(SCC(=O)Nc2cc(C)on2)nc2ccccc2c1=O | 2 | -1 | -5 | 2 | /
COc1ccc(-n2c(-c3ccc(Cl)cc3)c[n+]3c2CCc2ccccc2-3)cc1 | 2 | -3 | -2 | 3 | /
N#CC(C(=O)NCCc1ccccc1)c1nc2ccccc2nc1N1CCCCC1 (stereo not given) | 36* | 0 | 2 | -1 | 11
CCOc1ccc(Cn2c(=O)oc3ccccc32)cc1 | -5 | 2 | -3 | / | /
CCN(CC)c1ccc(/C=C/c2cccc[n+]2C)c(OC)c1 | 53* | -28 | 0 | -9 | 56* | RORg counter=>40
COc1ccc(CN(C)C(=O)C2CCCN(c3nc4ccccc4o3)C2)cc1 (stereo not given) | 4 | / | / | / | /
CN(C)[C@H]1CCN(c2ccc3c(c2)O[C@H]2CCN(C2)S3(=O)=O)C1 | -5 | / | / | / | /
CCOC(=O)C1CCN(C(=O)C2CCCN(c3ncnc4c3nc3n4CCCCC3)C2)CC1 (stereo not given) | -13 | -2 | 4 | 0 | /
O=c1oc2ccccc2cc1-c1nc(-c2ccccc2)no1 | / | / | -37 | 1 | /
NS(=O)(=O)c1cccc(NC(=O)c2cccc(N3C(=O)c4ccccc4C3=O)c2)c1 | 1 | 0 | -5 | / | /
c1ccc(Oc2nnc(-c3cccs3)c3ccccc23)cc1 | 26* | -3 | -12 | 4 | 11
CC(=O)NCCNc1nc2c(-c3ccccc3)nnn2c2ccccc12 | 3 | 1 | -22 | 0 | /
CN(C)c1ccc(/C=c2\sc3n(c2=O)CCCN=3)cc1 | 27* | -18 | -119 | -4 | 17
COc1cc(OC)cc(C(=O)N=c2sc3ccccc3n2C)c1 | 16 | 2 | -30 | 2 | /
CCOC(=O)Nc1ccc2c(COC(=O)CNS(=O)(=O)c3ccc(NC(C)=O)cc3)cc(=O)oc2c1 | 54* | 6 | -7 | 5 | 35* | RORg counter=>40
Clc1ccc(-c2ccnc(-n3cccc3)n2)s1 | 18* | 2 | 0 | 0 | -1
Cc1ccc(-c2nnn3c2nc(NCCc2ccc(S(N)(=O)=O)cc2)c2ccccc23)cc1 | 48* | 4 | -11 | 2 | 30*
CCOC(=O)c1sc(=NC(=O)c2ccco2)n(C)c1C | 1 | 1 | -92 | 3 | /
CCCC(=O)Nc1c2c(nc3ccccc13)N(c1ccccc1)CC2 | / | / | -16 | -1 | /
C=CCN1C(=O)[C@@H](CC(=O)NCCc2ccccc2OC)[C@]2(C(=O)OC)CCCCC=C12 | 6 | / | / | / | /
Cc1cc(Br)c2nc(-c3cccc(Br)c3)c(Cc3cccc(Cl)c3)n2c1 | 18* | 6 | / | / | 7
CCN1C(=O)C2(C(C(=O)c3ccc(C)o3)=C(O)C(=O)N2CCCN2CCOCC2)c2ccccc21 (stereo not given) | -1 | 1 | -14 | 7 | /
CC(=O)NC(c1ccc(F)c(F)c1)c1nc(-c2ccc(F)c(Cl)c2)cs1 (stereo not given) | 42* | 0 | 1 | / | -5
CCN(CC)C(=O)CSc1nnc2nnc3cc(OC)ccc3n12 | 21* | -1 | -12 | 1 | 10
